# DAGLB inh: diacylglycerol lipase beta (human) inhibition | 340,000 compounds, 0.059% hits | Q8NCG7 | HEK293T DAGLB membrane lysate, EnzChek fluorogenic substrate | AID 504411 | inhibition, % at 5.17 µM; in the data active means inhibition above about 34%;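 further: 0% = enzyme with vehicle and 100% = wells lacking enzyme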
# Arrestin-AP2 inh: blocks beta-arrestin peptide binding to AP2 adaptin; AID 504490; inhibition, % at 10 µM; 340,000 compounds, 0.31% hits; FITC-arrestin peptide / GST-AP2 beads, flow cytometry; AP2 beta2 appendage carries R879A mutation;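 active means inhibition above a set limit, near 3 SD of compounds lacking own fluorescence, cut at about 54% in these data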;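 further: plate controls were DMSO wells for no effect and 5 µM unlabelled arrestin peptide for full effect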
#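 Assay system: GST-AP2 R879A bound to glutathione beads, E. coli-expressed; Medium: PBS with 0.05% Tween 20 and 0.1% BSA; Also added: fluorescein-tagged arrestin peptide at 50 nM final; Timing: 12 min plus 1 h, RT; Measured by: flow cytometry, FL1 (488/535 nm); Evaluation: percent drop in bead-associated FITC signal.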
# HTR5A ag: counter-screen for OPRM1-OPRD1 agonists: human HTR5A agonism; P47898; HTR5A agonist assay, luminescence, cell-based; activation, % at 9.3 µM; 340,000 compounds, 0.61% hits; AID 504692; in the data active means activation mostly above about 9.5%, no sharp cut-off; inactive means mostly below about 7.6%;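 further: 0% = cells with vehicle only and 100% = reference agonist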
# Target sequence (P47898 whole entry, looked up): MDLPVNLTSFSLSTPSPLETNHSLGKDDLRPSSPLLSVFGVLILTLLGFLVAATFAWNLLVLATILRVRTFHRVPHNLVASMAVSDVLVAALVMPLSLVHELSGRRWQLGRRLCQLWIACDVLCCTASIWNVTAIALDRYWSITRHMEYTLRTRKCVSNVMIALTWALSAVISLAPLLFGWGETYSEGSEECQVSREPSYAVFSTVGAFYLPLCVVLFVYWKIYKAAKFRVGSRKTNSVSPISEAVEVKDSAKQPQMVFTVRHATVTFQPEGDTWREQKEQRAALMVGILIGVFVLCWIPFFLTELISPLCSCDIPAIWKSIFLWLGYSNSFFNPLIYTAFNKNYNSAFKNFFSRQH
# MOR-DOR ag: OPRM1-OPRD1 heterodimerization agonism. cells, luminescence. activation, % at 9.3 µM. 340,000 compounds, 0.3% hits; in the data active means activation above about 18%;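 further: 0% = vehicle-treated cells and 100% = reference agonist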
# MOR-DOR inv ag: mu-delta opioid heterodimer inverse agonism; P35372+P41143; cell-based MOR-DOR heterodimer luminescence; inhibition, % at 9.3 µM; 340,000 compounds, 0.21% hits; AID 504357; in the data active means inhibition above about 22%, passing the limit was not always enough;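 further: 0% = cells with DMSO and 100% = wells without cells with DMSO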
# HTR5A inv ag: inverse agonist of human HTR5A in OPRM1-OPRD1 counter-screen. P47898. HTR5A cell line, luminescence, inverse agonism. inhibition, % at 9.3 µM. 340,000 compounds, 0.083% hits; in the data active means inhibition mostly above about 23%, no sharp cut-off; inactive means mostly below about 18%;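 further: 0% = cells with DMSO and 100% = no-cell wells with DMSO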
# OPRM1-D1 inv cf: OPRM1-OPRD1 heterodimer inverse agonism, confirmation | shares compounds with MOR-DOR inv ag | cells expressing OPRM1/OPRD1 heterodimer, luminescence | inhibition, % at 9.3 µM | 580 compounds, 20% hits | AID 504900; in the data active means inhibition above about 32%;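 further: 0% = cells with DMSO and 100% = wells lacking cells with DMSO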
# HTR5A inv ctr2: HTR5A inverse agonism, opioid heterodimer counter-screen; inhibition, % at 9.3 µM; 580 tested, under 10 active; shares compounds with MOR-DOR inv ag; AID 504914; HTR5A-expressing cells, luminescence; call rule not given here;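 further: 0% = cells with DMSO and 100% = no-cell wells with DMSO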
# * marks the source's active call; other numbers are inactive results; i = inactive; . = no result given. An excerpt weighted towards active compounds, which were near 1.4% of everything screened.
SMILES,DAGLB inh,Arrestin-AP2 inh,HTR5A ag,MOR-DOR ag,MOR-DOR inv ag,HTR5A inv ag,OPRM1-D1 inv cf,HTR5A inv ctr2
Cc1ccc(C(=O)COC(=O)CCN2C(=O)C3C4CCC(C4)C3C2=O)cc1[N+](=O)[O-] (stereo unspecified),0,5,-6,-10,55*,21,48*,21
Cn1cnc([N+](=O)[O-])c1S(=O)(=O)c1cccc(Cl)c1,-6,8,-3,-4,29*,16,-20,-90
COc1cccc(CNC(=O)c2ccc(CS(=O)Cc3ccccc3Cl)o2)c1 (stereo unspecified),-1,.,.,.,.,.,.,.
CN(C)c1nc(=NCc2ccco2)ss1,-2,17,-6,-13,66*,22,-72,-49
O=C1Nc2ccc(F)cc2C12Nc1ccccc1-c1nnc(SCc3ccccc3F)nc1O2 (stereo unspecified),16,6,-4,-11,69*,10,72*,10
COc1ccc(-c2csc3ncnc(N4CCN(c5cccc(C)c5C)CC4)c23)cc1,-14,19,1,-7,40*,-7,-176,-11
O=C(c1cccc(S(=O)(=O)N2CCc3ccccc32)c1)N1CCN(c2ccccc2)CC1,2,4,2,3,-21,10,.,.
Cc1ccc(C(=O)NNc2c3ccccc3nc3ccccc23)cc1,28,23,-6,-3,15,16,.,.
C=CCSc1nc(N2CCOCC2)c2c(c1C#N)CC(C)(C)N(C)C2,0,-17,3,0,2,-8,.,.
O=C(CCN1C(=O)C2C3CCC(C3)C2C1=O)OCC(=O)c1cccc([N+](=O)[O-])c1 (stereo unspecified),0,-4,0,-12,62*,14,-8,7
COc1ccc(S(=O)(=O)NNc2nc(C)cc(C)n2)cc1Br,-2,23,0,-6,31*,1,-2,-8
CSc1ncnc2ncn(C)c12,3,-16,1,-2,10,-2,.,.
CCOC(=O)C1CCN(C(=O)COC(=O)CSc2ccc([N+](=O)[O-])cc2)CC1,-2,21,-4,-3,18,10,.,.
COc1ccccc1NC(=O)NCCN1CCNC1=O,-1,5,7,-1,6,-15,.,.
NC(=S)c1cc2ccc(O)cc2oc1=O,-2,2,-5,-5,31*,-1,11,1
Cc1nnsc1C(=O)NNc1ccc(C(C)(C)C)cc1,-2,1,2,-15,77*,-10,-27,10
O=C(COC(=O)c1ccc(F)cc1Cl)NC1CC1,-2,.,.,.,.,.,.,.
COc1ccc(-c2nc(-c3cccs3)c(-c3cccs3)[nH]2)cc1OC,1,12,0,-5,30*,7,i,4
CC/C(C)=N\N=C\c1c(O)n(CC)c2cc(C3=NNC(=O)CC3)ccc12,0,28,-5,-7,31*,21,50*,15
O=C(COC(=O)C1CC1)NCc1ccccc1,-1,20,1,-3,15,1,.,.
CCC(=O)Oc1ccc(C(=O)Nc2cccc(C(=O)NCC(C)C)c2)cc1,-2,-8,-1,-5,32*,4,-47,-10
O=C(COC(=O)c1cc2ccccc2oc1=O)c1cccc([N+](=O)[O-])c1,1,-3,-2,-9,47*,13,46*,19
Cc1nn(C)c(Cl)c1/C=N/OC(=O)c1ccccc1,-8,-28,11,-2,11,9,.,.
Cc1cc(O)cc(O)c1/C=N/NC(=O)c1ccc2c(c1)OCCO2,4,.,.,.,.,.,.,.
CC(=O)C(Sc1nn(C)c(=S)s1)C(=O)Nc1ccccc1 (stereo unspecified),-1,5,-11,-16,72*,16,-266,-38
SMILES,DAGLB inh,Arrestin-AP2 inh,HTR5A ag,MOR-DOR ag,MOR-DOR inv ag,HTR5A inv ag,OPRM1-D1 inv cf,HTR5A inv ctr2
COc1cc(/C=C2\C(=O)N(C)C(=S)N2C)ccc1O,-1,2,-3,2,-11,7,.,.
Cc1ccc(NC(=O)CSc2nnc3c(n2)[nH]c2ccccc23)cc1,0,-6,11,-1,7,8,.,.
Cc1ccc2oc(/N=C(\N)NC(=O)C(C)(C)C)nc2c1,-4,15,-9,-9,45*,14,19,-11
O=C(c1cnn2c(C(F)(F)F)cc(-c3ccc(Br)cc3)nc12)N1CCOCC1,2,0,-1,-2,12,3,.,.
C#CCSc1nc2[nH]ncc2c(=O)[nH]1,1,14,1,3,-13,30,.,.
CCC(OC(=O)CN1C(=O)C(=O)c2ccccc21)C(=O)Nc1ccccc1OC (stereo unspecified),-3,27,-8,-6,49*,23*,3,-7
CC1=C/C(=C(/c2ccc(O)c(C)c2)c2ccccc2S(=O)(=O)O)C=CC1=O,9,8,-5,-7,29*,15,i,-9
CCN(CC)S(=O)(=O)c1ccc(NC(=O)COC(=O)CNC(=O)C2CCCCC2)cc1,-1,2,-3,-6,27,10,.,.
COc1ccc(C2=NN(CN3C(=O)C(=O)c4ccccc43)C(c3ccc(C)cc3)C2)cc1 (stereo unspecified),-15,11,-2,-9,47*,7,16,8
COc1cc(C(N)=O)ccc1OCc1ccccc1,-3,1,4,-1,4,-11,.,.
O=C(N/N=C/c1cccc(O)c1)c1csc2ccccc12,1,-1,1,3,-11,13,.,.
Cc1cc(C)nc(NNS(=O)(=O)c2ccc(Cl)cc2)n1,-3,5,-3,-10,45*,13,19,7
O=[N+]([O-])c1ccccc1C(=Nc1ccccc1)c1c(O)cc(O)cc1O,31,.,.,.,.,.,.,.
COc1cccc(C(=O)/C=C/c2ccc(OCC#N)c(OC)c2)c1,-1,-15,-4,-3,16,-11,.,.
CCOC(=O)c1cnc(Cc2ccccc2)[nH]c1=O,-1,3,-2,-3,13,6,.,.
ON1C(c2ccc(Cl)cc2Cl)N(O)[C@H]2CCCC[C@H]21 (stereo partly specified),-2,27,-3,-11,63*,7,i,0
O=C(CNC(=O)c1ccc(Br)o1)OCC(=O)c1cccc([N+](=O)[O-])c1,0,12,-14,-18,83*,36*,i,-22
O=C(C1=C(Nc2ccccc2)c2ccccc2S(=O)(=O)N1)c1ccccc1,7,6,-3,-6,32*,7,19,14

# Source: PubChem BioAssay (several laboratories)
